M4 antag: antagonists of human muscarinic M4 receptor (CHRM4). actives 0.73% (n = 360,000). inhibition, % at 3 µM. CHO-hM4 cells, ACh EC80, Fluo-8 calcium fluorescence. P08173;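 active = inhibition above its plate's cutoff, the mean inhibition of sample wells plus 3 SD, cut at about 27% in these data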;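 note: 0% = acetylcholine EC80 with DMSO and 100% = DMSO without agonist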
Target sequence (P08173 whole entry, looked up): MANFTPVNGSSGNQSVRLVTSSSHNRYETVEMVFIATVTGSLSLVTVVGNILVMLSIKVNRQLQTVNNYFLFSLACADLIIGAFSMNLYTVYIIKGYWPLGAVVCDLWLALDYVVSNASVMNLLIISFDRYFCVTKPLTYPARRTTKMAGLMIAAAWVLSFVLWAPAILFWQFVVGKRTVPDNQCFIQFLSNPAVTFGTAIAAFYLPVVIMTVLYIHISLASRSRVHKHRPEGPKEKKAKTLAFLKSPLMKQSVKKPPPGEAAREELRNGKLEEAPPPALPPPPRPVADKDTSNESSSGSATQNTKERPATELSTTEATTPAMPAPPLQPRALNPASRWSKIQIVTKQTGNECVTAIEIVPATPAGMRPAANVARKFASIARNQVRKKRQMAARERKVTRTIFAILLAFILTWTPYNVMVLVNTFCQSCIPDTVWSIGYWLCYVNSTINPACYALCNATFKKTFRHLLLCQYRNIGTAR
CHRM5 agonist: CHRM5 agonism in calcium assay; P08912; CHO-K1 hM5 cells, Fluo-8 calcium fluorescence; 0% DMSO wells, 100% maximal acetylcholine response; activation, % at 3 µM; actives 0.19% (n = 360,000); AID 624037;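 active = activation above the run's mean over test compounds plus 3 SD, cut at about 23% in these data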;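 note: signal is peak over basal fluorescence ratio across the kinetic read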
M5 PAM: potentiates acetylcholine response at human M5 receptor; actives 0.3% (n = 360,000); activation, % at 3 µM; CHO-K1 hM5, Fluo-8 calcium, ACh EC20 PAM; 0% = ACh EC20, 100% = ACh EC100;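 active = activation above the run cutoff, the mean activation of all test compounds plus 3 SD, cut at about 18% in these data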
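Assay system: CHO-K1 hM5 cells. Also added: acetylcholine at EC20 concentration, added after compound. Dosing: 3 µM, single dose. Times: compound preincubation 140 s before EC20 acetylcholine addition. Signal: Fluo-8 calcium fluorescence. Measure: % activation relative to EC20 and EC100 ACh responses. Repeats: singlicate, one well per test compound.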
M4 PAM: positive allosteric modulators of human muscarinic M4 receptor. P08173. CHO-K1 hM4/Gqi5, Fluo-8 calcium fluorescence, ACh EC20; 0% = ACh EC20, 100% = maximal ACh. activation, % at 3 µM. actives 0.4% (n = 360,000). AID 624126;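 active = activation above its plate's cutoff, the mean activation of sample wells plus 3 SD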
M4 ag: CHRM4 agonism in calcium assay; activation, % at 3 µM; CHO-K1 hM4/Gqi5, Fluo-8 calcium fluorescence; vehicle 0%, full acetylcholine response 100%; actives 0.14% (n = 360,000); P08173; AID 624127;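 active = activation above the run mean over all test wells plus 3 SD, cut at about 32% in these data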;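 note: peak over basal fluorescence ratio per well then scaled between controls; 0% = DMSO wells and 100% = acetylcholine at EC100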
M5 antag: blocks acetylcholine activation of human M5 receptor | P08912 | CHO-hM5 cells, Fluo-8 calcium fluorescence, ACh EC80 | inhibition, % at 3 µM | actives 0.59% (n = 360,000) | AID 624040;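 active = inhibition above a per-plate cutoff, the mean of that plate's test compounds plus 3 SD, cut at about 27% in these data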;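 note: 0% = acetylcholine EC80 with DMSO and 100% = DMSO without agonist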
Active calls of the source: *. In the library only some 1.8% were active in any assay of this set; here they are far more common.

SMILES | M4 antag | CHRM5 agonist | M5 PAM | M4 PAM | M4 ag | M5 antag
C=CS(=O)(=O)N(Cc1ccccc1)[C@H](CO)CC(C)C | -14 | -11 | 3 | 2 | 2 | -8
CCOC(=O)c1cc(N2CCCCC2)nc2ccccc12 | -1 | -3 | -8 | -6 | -1 | 28*
Cc1sc2ncn(CC(=O)N3CCC(C(N)=O)CC3)c(=O)c2c1S(=O)(=O)N1CC(C)CC(C)C1 (configuration not stated) | -18 | -3 | -5 | 15* | 3 | 16
Cc1cc(/C=C\c2ccc3cc(N(C)C)ccc3[n+]2C)c(C)n1-c1ccccc1 | 45* | 10 | -17 | -19 | 20 | 40*
O=C(CN1C(=O)COc2ccccc21)c1cccc(Cl)c1 | 31* | -9 | -9 | -16 | 0 | 4
COc1ccc(O)c(C(=O)/C=C/c2cc3ccccc3o2)c1 | -16 | -1 | 5 | 19* | 1 | 4
O=C(Nc1nc2ccc(S(=O)(=O)N3CCCCC3)cc2s1)C1CCCO1 (configuration not stated) | 12 | 2 | 0 | 34* | 3 | 4
Cc1cccc(-n2c(-c3ccncc3)n[nH]c2=S)c1 | -5 | -1 | 3 | 17* | 0 | -4
Cn1nc(OC(=O)Nc2cccc(Cl)c2)cc1C(F)(F)F | 5 | 6 | -17 | 1 | 15 | 27*
O=C(O)CCCn1cc(NC(=O)COc2ccc([N+](=O)[O-])cc2)cn1 | 3 | -4 | -7 | 3 | 1 | 2
C=CCNCc1ccc(C(=O)NCCCCCCC)cc1[N+](=O)[O-] | -5 | 0 | 2 | 0 | 2 | 6
O=C(NC(=S)N1CCCCC1c1cccnc1)c1ccc(F)cc1 (configuration not stated) | 8 | -2 | -4 | 1 | 2 | 2
CCc1ccc(NC(=O)Nc2ccsc2C(=O)OC)cc1 | 2 | -2 | -6 | -4 | 5 | 3
COc1ccccc1OCc1ccc(C(=O)N2CCOCC2)o1 | -26 | -1 | -3 | 3 | 1 | 0
COC(=O)CSc1nc2ccc(NC(=O)CSc3nnnn3Cc3ccccc3)cc2s1 | 27* | -4 | -36 | -8 | 9 | 13
COc1ccc(NC(=O)c2sc3nc(C)cc(C)c3c2N)cc1 | -5 | 0 | 5 | 4 | 1 | 2
COc1cccc(C(C(=O)NCc2ccco2)N(Cc2ccco2)C(=O)Cn2nnc3ccccc32)c1 (configuration not stated) | 30* | -1 | -19 | -7 | 9 | 13
Cc1ccc(S(=O)(=O)N2CCC(C(=O)NCCCN3CCCC3=O)CC2)cc1 | -4 | 0 | -2 | 1 | 0 | 21
O=C(NC(=S)N1CCCCC1c1cccnc1)c1ccc(Br)cc1 (configuration not stated) | -6 | 0 | 8 | 15* | 0 | 4
CC(=O)OCc1c(C(F)(F)F)nn(C)c1Oc1ccccc1 | -13 | -1 | 19* | 15 | 22 | 7
CCn1cc(C(=O)N(C)c2ccc(OC)cc2OC)c2cc(OC)c(OC)cc2c1=O | -27 | -4 | 11 | 14* | 2 | 0
O=C(NCc1ccc(F)c(F)c1)C1Cc2c(-c3ccc4c(c3)OCO4)ccnc2O1 (configuration not stated) | -5 | -3 | -4 | 0 | 1 | 1
Cc1ccc(Cl)cc1N1CCN(C(=O)C2CCN(S(=O)(=O)c3cccnc3)CC2)CC1 | 7 | 9 | -10 | 0 | 17 | 11
NS(=O)(=O)c1ccc(NC(=O)/C=C/c2cn(-c3ccccc3)nc2-c2cccc(Cl)c2)cc1 | -2 | -1 | 7 | -4 | 1 | 4
COC(=O)CCc1c(C)[nH]c(=S)[nH]c1=O | -3 | 0 | 11 | 8 | 1 | -14
SMILES | M4 antag | CHRM5 agonist | M5 PAM | M4 PAM | M4 ag | M5 antag
COc1cc(/C=N/NC(=O)c2ccc(O)cc2)ccc1Oc1ccc([N+](=O)[O-])cn1 | 5 | 2 | -10 | -3 | 6 | 10
Cc1n(Cc2ccccc2)c2ccccc2[n+]1Cc1ccccc1 | 9 | -17 | -11 | -13 | 1 | 28*
N#Cc1c(Nc2cccc(F)c2)sc2c(O)cc(=O)[nH]c12 | -3 | 0 | 3 | 0 | 1 | 2
COc1ccc(CCNC(=O)CNC(=O)c2ccc(Br)o2)cc1OC | 8 | 5 | 5 | -2 | 1 | -3
Cc1ccc(C)c(OCc2cc(C(=O)N(C)Cc3ccccn3)no2)c1 | 0 | -1 | -3 | -1 | 3 | 5
Cc1nn(CC(=O)NC(=O)c2ccccc2)c(C)c1[N+](=O)[O-] | -9 | 0 | 0 | 23* | 0 | 11
COc1ccc(C(=O)N(C)CC2CCN(CCc3cccc(C(F)(F)F)c3)CC2)cc1C | 23 | -1 | -13 | -17 | 1 | 3
Cc1ccc(NC(=O)CCNC(=O)c2ccco2)cc1 | 3 | -1 | 13 | 19 | 1 | 1
CC(C)(C)n1nc2c(c1NC(=O)c1ccc(Cl)c([N+](=O)[O-])c1)CS(=O)(=O)C2 | -1 | 0 | 4 | 1 | 3 | 9
O=c1c(Cl)c(N2CCNCC2)cnn1C12CC3CC(CC(C3)C1)C2 | 31* | -11 | -6 | -21 | 0 | 11
COc1ccccc1NS(=O)(=O)c1cccc(-n2c(O)c(C=Nc3ccccc3C(=O)O)c3ccccc3c2=O)c1 | 1 | -1 | 9 | 36* | -2 | -3
Cc1ccc(-c2noc(-c3ccno3)n2)cc1 | -1 | -5 | -9 | 31* | 1 | 8
N#C/C(=N/Nc1ccccc1[N+](=O)[O-])C(N)=S | 10 | 5 | -12 | -9 | 17 | 29*
N#CCCN(Cc1ccccc1)C(=S)Nc1ccccc1 | -10 | -4 | 8 | 21* | 2 | 1
Cc1cc(C)c2c(N)c(C(=O)NC3CCCC3)sc2n1 | 61* | -3 | -9 | 52* | 36* | -3
CCc1ccc(C2CC(c3ccccc3)Nc3nc(N)nn32)cc1 (configuration not stated) | -7 | 2 | -3 | 7 | 1 | 1
Cc1ccc(NC(=S)NCCO)c(C)c1 | 11 | -3 | 6 | 16* | 1 | -3
CCc1cccc(NC(=O)C2CCN(c3ncnc4sc(C)c(C)c34)CC2)c1 | 12 | -3 | -36 | 20 | 10 | 9

Screening data deposited in PubChem BioAssay by The Scripps Research Institute Molecular Screening Center.
